From article PMC10448641 (ACS Omega, 2023)

Tested on: WISH cells
Assay: MTT cytotoxicity assay, WISH normal cells
Format: cell-based
Details: read-out: IC50 ± SD, WISH (Normal cells)
In short: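 Cells obtained from the Egyptian National Cancer Institute and grown in RPMI-1640/DMEM with L-glutamine. Seeded at 5 × 10^4 cells/well in triplicate and treated at 0.1, 1, 10 and 100 μg/mL. Viability read by MTT on the second day with absorbance on a microplate reader. IC50 derived against control-group viability, recorded in triplicate, mean ± SD.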

**Q.** With COc1cccc2c1C(=O)c1c(O)c3c(c(O)c1C2=O)C[C@@](O)(C(=O)CO)C[C@@H]3O[C@H]1C[C@H](N)[C@H](O)[C@H](C)O1 [Doxorubicin] as the compound, how does the IC50 read?
**A.** 56.5 ± 2.7 µM
